Legend:
Escherichia coli [1] = test: Estimated rate of [3H]DHS uptake in Escherichia coli K12 (ATCC 25868); type: functional; design: unit not given here
Outline: (§1)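 Cultures in tryptone-peptone broth at 37 °C with shaking, grown from OD600 ~0.05 to 0.20, then preexposed to antibiotic for 20 min at 37 °C. Cells pelleted, resuspended in equal volume fresh broth, pulsed 5.0 min at 37 °C with [3H]DHS (1.0 µCi/mL, 3.8 Ci/mmol). Samples filtered, washed with 0.1 M LiCl, scintillation counted. C50 = half-maximal rate estimated from dose-response curves.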

Escherichia coli [2] = system: Escherichia coli;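 further: escherichia coli cells, read-out is the rate of enhanced [3H]DHS uptake, C50 being the level that yields half of the maximal rate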
[3] = Percent killing of the total Escherichia coli K12 (ATCC 25868)cells at the C50 concentration was determined.; type: ADME
Escherichia coli [4] = test: Concentration required for half maximum rate of enhanced [3H]DHS (Dihydrostreptomycin) uptake in Escherichia coli K12 (ATCC 25868)was estimated from dose-response curves; type: functional; outline: as §1
[5] = Lethal dose required to kill 90% of the Escherichia coli K12 (ATCC 25868) cell population; type: ADME
Outline: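 E. coli K12 in tryptone-peptone broth at 37 °C, OD600 0.20, exposed 20 min at 37 °C to antibiotic; pellets resuspended to OD600 0.10–0.15 in TPB, serially diluted, plated on tryptone-peptone agar, colonies counted after overnight at 37 °C. Value is the concentration killing 90% of the population.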

[6] = Percent killing of the total Escherichia coli K12 (ATCC 25868) cells at the C50 concentration was determined.; type: ADME
Escherichia coli [7] = test: Estimated rate of [3H]DHS (Dihydrostreptomycin) uptake in Escherichia coli K12 (ATCC 25868) [pmol/min (optical density unit)E-1] at the C50 was determined.; type: functional; outline: as §1
Escherichia coli [8] = test: Estimated rate of [3H]DHS (Dihydrostreptomycin) uptake in Escherichia coli K12 (ATCC 25868) [pmol/min (optical density unit)E-1] at the C50 was determined.; OD means optical density; type: functional
Outline: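 E. coli K12 grown in tryptone-peptone broth at 37 °C with shaking to OD600 0.20, preexposed 20 min at 37 °C to antibiotic across a dose range; cells pelleted, resuspended in TPB, given [3H]DHS (1.0 µCi/mL, 3.8 Ci/mmol) for 5.0 min at 37 °C; filtered, washed with 0.1 M LiCl, scintillation counted. Rate read at C50 (half-maximal induced rate) from dose-response curves.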

| Compound | Uptake at C50 (Escherichia coli [1]) | C50 (Escherichia coli [2]) | Kill at C50 [3] | C50 (Escherichia coli [4]) | LD90 [5] | Kill at C50 [6] | Uptake at C50 (Escherichia coli [7]) | Uptake at C50 (Escherichia coli [8]) |
| --- | --- | --- | --- | --- | --- | --- | --- | --- |
| CN1C(NC2OC(CO)C(OC(N)=O)C(O)C2NC(=O)CC(N)CCCN)=N[C@@H]2[C@H](O)CNC(=O)[C@H]21 (some centres undefined) | 4.1 | 0.1 µM | – | – | – | – | – | – |
| NC[C@H]1O[C@H](O[C@H]2[C@H](O)[C@@H](O[C@H]3O[C@H](CO)[C@@H](O)[C@H](N)[C@H]3O)[C@H](N)C[C@@H]2N)[C@H](N)C[C@@H]1O [TOBRAMYCIN] | 8.3 | – | 54% | 0.24 µM | 0.71 µM | – | – | – |
| CCN[C@@H]1C[C@H](N)[C@@H](O[C@H]2OC(CN)=CC[C@H]2N)[C@H](O)[C@H]1O[C@H]1OC[C@](C)(O)[C@H](NC)[C@H]1O [NETILMICIN] | 5.8 | 0.32 µM | – | – | 0.38 µM | 86% | – | – |
| 4-Amino-N-[5-amino-4-(3-amino-6-aminomethyl-4,5-dihydroxy-tetrahydro-pyran-2-yloxy)-3-(3,4-dihydroxy-5-hydroxymethyl-tetrahydro-furan-2-yloxy)-2-hydroxy-cyclohexyl]-2-hydroxy-butyramide (Butirosin) | 4 | 0.13 µM | – | – | – | – | – | – |
| CNC1C(O)C(OC2C(N)CC(N)C(OC3OC(C(C)N)CCC3N)C2O)OCC1(C)O (centres undefined) | – | – | – | 0.26 µM | 0.14 µM | 98% | 6.5 | – |
| NC[C@H]1O[C@H](O[C@H]2[C@H](O)[C@@H](O[C@H]3O[C@H](CO)[C@@H](O)[C@H](N)[C@H]3O)[C@H](N)C[C@@H]2N)[C@H](O)[C@@H](O)[C@@H]1O [KANAMYCIN A] | – | – | – | – | 0.85 µM | 93% | – | – |
| CN[C@H]1C[C@@H](N)[C@H](O)[C@@H](O[C@@H]2O[C@H](CO)[C@H](O)[C@H]3O[C@@]4(O[C@H]23)O[C@H]([C@H](N)CO)[C@H](O)[C@H](O)[C@H]4O)[C@@H]1O | – | > 50 µM | – | – | – | – | – | – |
| NC[C@H]1O[C@H](O[C@H]2[C@H](O[C@@H]3O[C@H](CO)[C@@H](O)[C@H]3O)[C@@H](O)[C@H](N)C[C@@H]2N)[C@H](N)[C@@H](O)[C@@H]1O [RIBOSTAMYCIN] | 2.6 | 1.2 µM | – | – | 0.17 µM | 99% | – | – |
| NCC[C@H](O)C(=O)N[C@@H]1C[C@H](N)[C@@H](O[C@H]2O[C@H](CN)[C@@H](O)[C@H](O)[C@H]2O)[C@H](O)[C@H]1O[C@H]1O[C@H](CO)[C@@H](O)[C@H](N)[C@H]1O (stereo in doubt) | – | 0.21 µM | – | – | – | – | – | 4.7 |
| CNC1C(OC2OC(CO)C(N)C(O)C2O)OC2CC(NC(=O)C(O)CCN)C(OC3C(N)CC(N)C(O)C3O)OC2C1O (centres undefined) | 2.6 | – | – | 0.84 µM | 0.72 µM | 93% | – | – |
| CN[C@@H]1[C@@H](O)[C@@H](O[C@@H]2[C@@H](O)[C@H](O[C@H]3O[C@H]([C@@H](C)NC)CC[C@H]3N)[C@@H](N)C[C@H]2N)OC[C@]1(C)O [GENTAMICIN C1] | – | 0.21 µM | – | – | 0.25 µM | 85% | – | 5.5 |
| CN[C@@H]1[C@H](O)[C@H](NC)[C@H]2O[C@@]3(O)C(=O)C[C@@H](C)O[C@H]3O[C@@H]2[C@H]1O | – | > 10 µM | – | – | – | – | – | – |
| GENTAMICIN [listing 1 of 2 here] | – | – | 72% | – | 0.43 µM | – | – | – |
| CNC1C(OC2OC(CO)C(N)C(O)C2O)OC2CC(NC(=O)CN)C(OC3C(N)CC(N)C(O)C3O)OC2C1O (centres undefined) | 3.3 | 0.45 µM | – | – | 0.83 µM | 53% | – | – |
| COC1C(O)C(N)C(OC2OC([C@H](C)N)CCC2N)C(O)C1N(C)C(=O)CN (some centres undefined) | 5.6 | 0.86 µM | – | – | 0.7 µM | 93% | – | – |
| NCC1OC(OC2C(N)CC(NC(=O)C3(O)CCNC3)C(OC3OC(CO)C(O)C(N)C3O)C2O)C(N)CC1O (centres undefined) | 4.4 | 0.12 µM | – | – | 0.31 µM | 65% | – | – |

| Compound | Uptake at C50 (Escherichia coli [1]) | C50 (Escherichia coli [2]) | Kill at C50 [3] | C50 (Escherichia coli [4]) | LD90 [5] | Kill at C50 [6] | Uptake at C50 (Escherichia coli [7]) | Uptake at C50 (Escherichia coli [8]) |
| --- | --- | --- | --- | --- | --- | --- | --- | --- |
| NC[C@@H]1O[C@@H](O[C@H]2[C@H](O)[C@@H](O[C@H]3O[C@H](CO)[C@@H](O)[C@H](N)[C@H]3O)[C@H](N)C[C@@H]2N)[C@@H](O)[C@H](O)[C@H]1O | 3.5 | 0.95 µM | – | – | – | – | – | – |
| NC[C@H]1O[C@H](O[C@@H]2[C@@H](O)[C@H](O[C@@H]3[C@H](O)[C@H](N)C[C@@H](N)[C@H]3O[C@H]3O[C@@H](CO)[C@@H](O)C[C@@H]3N)O[C@@H]2CO)[C@@H](N)[C@@H](O[C@H]2O[C@H](CO)[C@@H](O)[C@H](O)[C@@H]2O)[C@@H]1O | 4.4 | 0.57 µM | – | – | 0.88 µM | 78% | – | – |
| NC[C@@H]1O[C@H](O[C@H]2[C@@H](O)[C@H](O[C@@H]3[C@@H](O)[C@H](N)C[C@H](N)[C@H]3O[C@H]3O[C@H](CO)[C@@H](O)C[C@H]3N)O[C@@H]2CO)[C@H](N)[C@@H](O)[C@@H]1O[C@H]1O[C@H](CO)[C@@H](O)[C@H](O)[C@@H]1O [LIVIDOMYCIN] | 5.5 | 0.18 µM | 40% | – | 0.87 µM | – | – | – |
| GENTAMICIN [listing 2 of 2 here] | 7.3 | 0.24 µM | – | – | – | – | – | – |
| CNC1C(OC2OC(CO)C(N)C(O)C2O)OC2CC(N)C(OC3C(N)CC(NC(=O)CN)C(O)C3O)OC2C1O (centres undefined) | 2.1 | – | – | 1.1 µM | 0.84 µM | 94% | – | – |
| CN(C)[C@@H]1C(O)=C(C(N)=O)C(=O)[C@@]2(O)C(O)=C3C(=O)c4c(O)cccc4[C@@](C)(O)[C@H]3C[C@@H]12 | – | > 50 µM | – | – | – | – | – | – |
| NC[C@H]1O[C@H](O[C@H]2[C@H](O)[C@@H](O[C@H]3O[C@H](CO)[C@@H](O)[C@H](N)[C@H]3O)[C@H](N)C[C@@H]2N)[C@H](N)[C@@H](O)[C@@H]1O [BEKANAMYCIN] | 6.8 | 0.27 µM | 31% | – | 1.1 µM | – | – | – |
| NC[C@@H]1O[C@H](O[C@H]2[C@@H](O)[C@H](O[C@@H]3[C@@H](O)[C@H](N)C[C@H](N)[C@H]3O[C@H]3O[C@H](CO)[C@@H](O)[C@H](O)[C@H]3N)O[C@@H]2CO)[C@H](N)[C@@H](O)[C@@H]1O [PAROMOMYCIN] | 3.9 | 0.32 µM | 61% | – | 0.78 µM | – | – | – |
| CNC1C(OC2OC(CO)C(N)C(O)C2O)OC2CC(N)C(OC3C(N)CC(NC(=O)C(O)CCN)C(O)C3O)OC2C1O (centres undefined) | 2.4 | – | – | 0.39 µM | 1.2 µM | 53% | – | – |
| O=C(N[C@H](CO)[C@H](O)c1ccc([N+](=O)[O-])cc1)C(Cl)Cl | – | > 50 µM | – | – | – | – | – | – |
| NC[C@@H]1O[C@H](O[C@H]2[C@@H](O)[C@H](O[C@@H]3[C@@H](O)[C@H](N)C[C@H](N)[C@H]3O[C@H]3O[C@H](CN)[C@@H](O)[C@H](O)[C@H]3N)O[C@@H]2CO)[C@H](N)[C@@H](O)[C@@H]1O [FRAMYCETIN] | 1.6 | 0.34 µM | – | – | 0.46 µM | 82% | – | – |
| NCC1CCC(N)C(OC2C(N)CC(N)C(OC3OC(CO)C(O)C(N)C3O)C2O)O1 (centres undefined) | 8.1 | – | – | – | 0.89 µM | 74% | – | – |
| CN[C@@H]1[C@@H](O)[C@@H](O[C@@H]2[C@@H](O)[C@H](O[C@H]3OC(CN)=CC[C@H]3N)[C@@H](N)C[C@H]2N)OC[C@]1(C)O [SISOMICIN] | 7 | 0.31 µM | – | – | 0.49 µM | 77% | – | – |
| NCC1OC(OC2C(N)CC(NC(=O)C3(O)CNC3)C(OC3OC(CO)C(O)C(N)C3O)C2O)C(N)CC1O (centres undefined) | 4.4 | 0.12 µM | – | – | 0.63 µM | 50% | – | – |
| NCCCCNCCCN | – | > 50 µM | – | – | – | – | – | – |
